Test [1] concerns Mus musculus. Nature of the test: Evaluated against Maximal electroshock seizure test in mice after ip administration. The class given is functional. The method in brief:
(§1)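 Given intraperitoneally to mice. […] Seizure protection scored in the maximal electroshock test or against subcutaneous pentylenetetrazole (Metrazol). Neurologic toxicity scored on the rotorod.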

In test [2] the test system is Mus musculus. Nature of the test: Evaluated against neurological toxicity determined from the rotarod test in mice after ip administration. It counts as functional. The method in brief:
as §1

For test [3], the system named is Mus musculus. Briefly: Tested against subcutaneous pentylenetetrazole (Metrazol) seizure test in mice after ip administration. It counts as functional. An outline of the steps: as §1
Test [4] relates to Rattus norvegicus. Nature of the test: Evaluated against Maximal electroshock seizure test in rat after po administration.
For test [5], the system named is Rattus norvegicus. Nature of the test: Evaluated against neurological toxicity determined from the rotarod test in rat after po administration.
The nature of test [6]: Protective index (TD50/ED50) value of the compound. It counts as functional. An outline of the steps: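 Protective index taken as rotorod TD50 divided by maximal electroshock ED50, both in mg/kg and both from dose–effect data at the time of peak effect.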

This passage reports ED50, TD50 and PI results from ChEMBL document CHEMBL1134797, “Synthesis and structural studies of aza analogues of functionalized amino acids: new anticonvulsant agents” (2001).

Some results are limits rather than exact numbers.

Regarding `CC(=O)NN(C(=O)NCc1ccccc1)c1ccccn1`, the results for the ED50 in the test with Mus musculus [1], in the test on Mus musculus [3] and in the test with Rattus norvegicus [4] were over 30 mg/kg, over 100 mg/kg and under 30 mg/kg, respectively. Further, the TD50 with Mus musculus [2] is over 100 mg/kg; in the test with Rattus norvegicus [5], over 30 mg/kg.
For `CCCC(CCC)C(=O)O` [VALPROIC ACID], the figures for the ED50 in the test with Mus musculus [1] and with Rattus norvegicus [4] were 290 mg/kg and 400 mg/kg, respectively. Further, the TD50 in the test on Mus musculus [2] stood at 480 mg/kg. For the same compound, the PI in test [6] was found to be 1.3.
Take `CC(=O)NN(C(=O)NCc1ccccc1)c1ncccn1`: the ED50 in the test on Mus musculus [1] was over 100 mg/kg; in the test on Mus musculus [3], over 300 mg/kg; in the test with Rattus norvegicus [4], about 30 mg/kg. Further, the TD50 in the test with Mus musculus [2] is over 100 mg/kg; in the test on Rattus norvegicus [5], over 30 mg/kg.
`CC(=O)NN(C(=O)NCc1ccccc1)c1nccs1`: the ED50 is 22 mg/kg with Mus musculus [1], over 200 mg/kg in the test with Mus musculus [3] and 6.2 mg/kg with Rattus norvegicus [4]. The values for the TD50 in the test on Mus musculus [2] and in the test with Rattus norvegicus [5] were 120 mg/kg and over 250 mg/kg, respectively. Also, the PI in test [6] stood at 5.4.
For the compound `CC(=O)NN(C(=O)NCc1ccccc1)c1ccccc1`, the values for the ED50 in the test with Mus musculus [1], in the test on Mus musculus [3] and in the test with Rattus norvegicus [4] were over 30 mg/kg, over 300 mg/kg and over 30 mg/kg, respectively. Also, the results for the TD50 with Mus musculus [2] and with Rattus norvegicus [5] were over 100 mg/kg and over 30 mg/kg, respectively.
Consider `CC(=O)NNC(=O)NCc1ccccc1`, for which the values for the ED50 with Mus musculus [1], in the test on Mus musculus [3] and in the test with Rattus norvegicus [4] were over 100 mg/kg, over 300 mg/kg and 95 mg/kg, respectively. Also, the TD50 with Mus musculus [2] and in the test with Rattus norvegicus [5] was over 160 mg/kg throughout.
With `CC(=O)NN(C)C(=O)NCc1ccccc1`, the ED50 is 89 mg/kg with Mus musculus [1], over 300 mg/kg with Mus musculus [3] and over 30 mg/kg in the test on Rattus norvegicus [4]. For the same compound, the TD50 was over 500 mg/kg with Mus musculus [2] and over 30 mg/kg in the test on Rattus norvegicus [5]. The compound further displayed a PI in test [6] of over 5.6.
Regarding `O=C1NC(=O)C(c2ccccc2)(c2ccccc2)N1` [PHENYTOIN], the ED50 came to 6.5 mg/kg with Mus musculus [1] and 23 mg/kg in the test on Rattus norvegicus [4]. The TD50 in the test on Mus musculus [2] was 43 mg/kg. Also, in test [6], the PI was found to be 6.6.
Turning to `CCC1(c2ccccc2)C(=O)NC(=O)NC1=O` [PHENOBARBITAL], in the test on Mus musculus [1], the 50% effect level (ED50) was put at a dose of 22 mg/kg. Further, the TD50 with Mus musculus [2] was 69 mg/kg. This compound showed a PI in test [6] of 3.1.
